Where “and” joins values, the source holds several entries; their conditions need not be identical. Equal entries are not always repeated.

The species entered for test [1] is Rattus norvegicus. As to the kind of experiment: Tested for peak serum concentration in rat 6. The format is functional, organism-based. The gist of the method: (§1)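 Nonfasted female Sim:(SD)fBr rats (200-300 g), acclimated 72 h in metabolism cages, got a single oral dose (20 mg polymer or 16 mg SASP) as aqueous solution or suspension. Blood, urine and feces were collected to 96 h. Samples were β-glucuronidase-treated (37 °C, 18 h), acetylated, extracted and read fluorimetrically (ex 295, em 460 nm) against N-Ac-ASA standards.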

For test [2], the species on record is Rattus norvegicus. As to the kind of experiment: Tested for peak serum concentration in rat. It is filed as functional, organism-based. The gist of the method: as §1
The species named for test [3] is Rattus norvegicus. Put plainly: Tested for peak serum concentration in rat 5. It is filed as functional, organism-based. In a few lines: as §1
Test [4] is filed under the species Rattus norvegicus. Put plainly: Tested for peak serum concentration in rat 4. It is filed as functional, organism-based. In a few lines: as §1
For test [5], the species on record is Cavia porcellus. Put plainly: Tested for cecal ulceration in diarrhea at 60 umol concentration of compound. It is filed as functional. The gist of the method: (§2)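 Male Hartley guinea pigs (242-265 g), groups of 20, were gavaged twice daily with agent solutions or suspensions for 3 days. Then 5 wt % sterile degraded carrageenan was given as the sole drinking fluid, with dosing continued. Diarrhea was checked twice daily, body weight every 3 days, and necropsy done after 24 days of carrageenan.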

For test [6], the species on record is Cavia porcellus. As to the kind of experiment: Tested for cecal ulceration with mortality at 60 umol concentration of compound. It is filed as functional. In a few lines:
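Male Hartley guinea pigs (242-265 g, groups of 20) gavaged twice daily with 60 µmol doses as solution or suspension for 3 days. They were then given 5 wt % sterile degraded carrageenan as sole drinking fluid while dosing continued. Diarrhoea was checked twice daily and weight every 3 days. The study ended after 24 days of carrageenan, with necropsy and blind histology scored against untreated controls (Student's t test).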

The species entered for test [7] is Cavia porcellus. As to the kind of experiment: Tested for weight loss in guinea pig at 60 umol concentration of compound. The format is functional. The gist of the method:
as §2

The species named for test [8] is Cavia porcellus. As to the kind of experiment: Tested for cecal ulceration in necropsy at 60 umol concentration of compound. The format is functional. The gist of the method:
as §2

The species entered for test [9] is Cavia porcellus. As to the kind of experiment: Tested for mean score after quantitative histological evaluation result in guinea pig. The format is functional. More on the design: scale not given here. The gist of the method: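 Carrageenan colitis in male Hartley guinea pigs: 3 days of twice-daily gavage, then 5 wt % degraded carrageenan drinking water for 24 days with dosing continued. All animals, including early deaths, were scored histologically, reviewed blind by two evaluators. Total points per group were averaged and compared with untreated controls by Student's t test.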

Test [10] deals with Rattus norvegicus. As to the kind of experiment: Tested for total administered dose in rat 2. It is filed as functional. The gist of the method:
as §1

Test [11] deals with Rattus norvegicus. As to the kind of experiment: Tested for peak serum concentration in feces after oral administered dose in rat 1. It is filed as functional. The gist of the method:
as §1

For test [12], the system named is Rattus norvegicus. Put plainly: (§3) Tested for peak serum concentration in feces after oral administered dose in rat 3. The format is functional. The gist of the method:
as §1

The subject of test [13] is Rattus norvegicus. Put plainly: Tested for peak serum concentration in urine after oral administered dose in rat 1. The format is functional. The gist of the method:
as §1

Test [14] has as its system Rattus norvegicus. As to the kind of experiment: Tested for peak serum concentration in urine after oral administered dose in rat 3. It is filed as functional. The gist of the method:
as §1

Test [15] relates to Rattus norvegicus. As to the kind of experiment: Tested for peak serum concentration in urine after oral administered dose in rat 2. The format is functional. The gist of the method:
as §1

In test [16] the test system is Rattus norvegicus. As to the kind of experiment: Tested for peak serum concentration in feces after oral administered dose in rat 2. The format is functional. The gist of the method:
as §1

Test [17] concerns Rattus norvegicus. Put plainly: Tested for peak serum concentration in feces after mean oral administered dose in rat. It is filed as functional. The gist of the method: as §1
Test [18] deals with Rattus norvegicus. Put plainly: Tested for total administered dose in rat 1. The format is functional. The gist of the method: as §1
In test [19] the test system is Rattus norvegicus. The test is described as §3. It is filed as functional. The gist of the method: as §1
The source holds these as a separate data set.

The test system of test [20] is Rattus norvegicus. Put plainly: Tested for peak serum concentration in urine after mean oral administered dose in rat. It is filed as functional. The gist of the method: as §1
The subject of test [21] is Rattus norvegicus. Put plainly: Tested for peak serum concentration in urine after oral administered dose in rat 6. It is filed as functional. In a few lines: as §1
The subject of test [22] is Rattus norvegicus. As to the kind of experiment: (§4) Tested for peak serum concentration in feces after oral administered dose in rat 6. It is filed as functional. The gist of the method:
(§5)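 Nonfasted female Sim:(SD)fBr rats (200-300 g), acclimated 72 h to metabolism cages, got one oral dose as aqueous solution or suspension. Blood, urine and feces were collected to 96 h. Samples were hydrolysed with β-glucuronidase (pH 6.9, 37 °C, 18 h), acetylated, extracted with 4-methyl-2-pentanone and back-extracted into pH 6.0 buffer. Total 5-ASA plus metabolites were read fluorimetrically (ex 295, em 460 nm) against N-Ac-ASA standards.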

Test [23] deals with Rattus norvegicus. As to the kind of experiment: Tested for total administered dose in rat 4. It is filed as functional. The gist of the method:
as §5

The subject of test [24] is Rattus norvegicus. Put plainly: Tested for peak serum concentration in urine after oral administered dose in rat 4. The format is functional. In a few lines: as §1
Test [25] concerns Rattus norvegicus. As to the kind of experiment: Tested for total administered dose in rat 5. It is filed as functional. The gist of the method:
as §1

Test [26] has as its system Rattus norvegicus. Put plainly: Tested for peak serum concentration in urine after oral administered dose in rat 5. The format is functional. In a few lines:
as §1

In test [27] the test system is Rattus norvegicus. The test is described as §4. The format is functional. In a few lines:
as §1
The source holds these as a separate data set.

Test [28] deals with Rattus norvegicus. Put plainly: Tested for peak serum concentration in feces after oral administered dose in rat 5. It is filed as functional. The gist of the method: as §5
Test [29] has as its system Rattus norvegicus. Put plainly: Tested for peak serum concentration in feces after oral administered dose in rat 4. The format is functional. The gist of the method: as §1

`O=C(O)c1cc(/N=N/c2ccc(S(=O)(=O)Nc3ccccn3)cc2)ccc1O`: the Concentration was 4.8 nM ml-1 in the test filed under Rattus norvegicus [1]; 2.5 nM ml-1 and 5.6 nM ml-1 in the test filed under Rattus norvegicus [2]; 4 nM ml-1 in the test filed under Rattus norvegicus [3]; 7.9 nM ml-1 in the test filed under Rattus norvegicus [4].
Take `Nc1ccc(S(=O)(=O)Nc2ccccn2)cc1` [SULFAPYRIDINE]: the Incidence came to 80% in the test filed under Cavia porcellus [5], 15% in the test listed under Cavia porcellus [6] and 90% in the test listed under Cavia porcellus [8]. The Weight loss in the test listed under Cavia porcellus [7] worked out at 17 g. Besides, the Mean score in the test listed under Cavia porcellus [9] is 3.11.
`O=C([O-])c1cc(/N=N/c2ccc(S(=O)(=O)Nc3ccccn3)cc2)ccc1O.[Na+]` [POLYMER OF SULFASALAZINE]: the values for the Incidence in the test listed under Cavia porcellus [5], in the test filed under Cavia porcellus [6] and in the test listed under Cavia porcellus [8] were 85%, 25% and 85%, respectively. The Dose in the test with Rattus norvegicus [10] is listed as 18.9%; in the test with Rattus norvegicus [11], 5.3%; with Rattus norvegicus [12], 22%; with Rattus norvegicus [13] it was 6.7%; in the test with Rattus norvegicus [14], 7.7%; with Rattus norvegicus [15] it was 9.5%. For the same compound, the Dose with Rattus norvegicus [16] is 9.4%; in the test on Rattus norvegicus [18], 12%; in the test with Rattus norvegicus [19] it was 29.7%; in the test with Rattus norvegicus [20], 8%. In the test with Rattus norvegicus [17], the “Percent of oral dose recovered in feces” value is 12.3% and 20.2%. This compound came in with a Weight loss in the test filed under Cavia porcellus [7] of 37 g. This compound also registered a Mean score in the test listed under Cavia porcellus [9] of 2.16.
For `Nc1ccc(O)c(C(=O)O)c1` [MESALAMINE], the Incidence in the test listed under Cavia porcellus [5] came to 83%; in the test listed under Cavia porcellus [6], 28%; in the test listed under Cavia porcellus [8], 83%. In the test listed under Cavia porcellus [7], this compound gave a Weight loss of 12 g. The compound also gave a Mean score in the test filed under Cavia porcellus [9] of 2.4.
Take `O=C(O)c1cc(/N=N/c2ccc(S(=O)(=O)Nc3ccccn3)cc2)ccc1O` [SULFASALAZINE]: the values for the Incidence in the test filed under Cavia porcellus [5], in the test filed under Cavia porcellus [6] and in the test listed under Cavia porcellus [8] were 100%, 40% and 90%, respectively. Besides, the Dose was determined as 5% in the test with Rattus norvegicus [21]; 11.4% in the test with Rattus norvegicus [22]; 10.7% in the test on Rattus norvegicus [23]; 3% with Rattus norvegicus [24]; 17.2% in the test with Rattus norvegicus [25]; 3.2% in the test with Rattus norvegicus [26]. Further, the Dose came to 16.4% in the test with Rattus norvegicus [27], 14% in the test with Rattus norvegicus [28], 7.7% in the test with Rattus norvegicus [29] and 3.7% with Rattus norvegicus [20]. For the same compound, in the test with Rattus norvegicus [17], the “Percent of oral dose recovered in feces” value was 11% and 14.7%. The same compound displayed a Weight loss in the test listed under Cavia porcellus [7] of 44 g. The Mean score in the test filed under Cavia porcellus [9] came out at 2.68.

The record behind these values is ChEMBL document CHEMBL1122497, “A polymeric drug for treatment of inflammatory bowel disease” (1983).
